Eleven compounds from ChEMBL document CHEMBL4002548 (Eur J Med Chem, 2017) can be followed below.

One data set has as its system KG-1. Briefly: Antiproliferative activity against FGFR1-translocated human KG1 cells after 72 hrs by CCK8/SRB assay. It is filed as functional, cell-based. As to conditions: KG-1, 72 h. Put shortly: (§1)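 Cells seeded, then exposed next day to a range of compound concentrations for 72 h. Proliferation read by sulforhodamine B or CCK-8. IC50 obtained by four-parameter concentration–response curve fitting from two separate experiments. BaF3 lines stably express constitutively active TEL-FGFR4, TEL-KDR, CCDC6-RET or CCDC6-RET-V804M.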

For data set [1], the target named is Vascular endothelial growth factor receptor 2 (Homo sapiens, UniProt P35968). As to the kind of experiment: Inhibition of recombinant KDR (unknown origin) using poly (Glu, Tyr) 4:1 after 60 mins by ELISA method. For orientation: An ELISA detects its analyte on a solid surface through an enzyme-linked reagent.
Data set [2] concerns the target T1, Fibroblast growth factor receptor 1 (Homo sapiens, UniProt P11362). Briefly: Inhibition of recombinant FGFR1 (unknown origin) using poly (Glu, Tyr) 4:1 after 60 mins by ELISA method.
Target sequence in this assay (P11362 whole entry): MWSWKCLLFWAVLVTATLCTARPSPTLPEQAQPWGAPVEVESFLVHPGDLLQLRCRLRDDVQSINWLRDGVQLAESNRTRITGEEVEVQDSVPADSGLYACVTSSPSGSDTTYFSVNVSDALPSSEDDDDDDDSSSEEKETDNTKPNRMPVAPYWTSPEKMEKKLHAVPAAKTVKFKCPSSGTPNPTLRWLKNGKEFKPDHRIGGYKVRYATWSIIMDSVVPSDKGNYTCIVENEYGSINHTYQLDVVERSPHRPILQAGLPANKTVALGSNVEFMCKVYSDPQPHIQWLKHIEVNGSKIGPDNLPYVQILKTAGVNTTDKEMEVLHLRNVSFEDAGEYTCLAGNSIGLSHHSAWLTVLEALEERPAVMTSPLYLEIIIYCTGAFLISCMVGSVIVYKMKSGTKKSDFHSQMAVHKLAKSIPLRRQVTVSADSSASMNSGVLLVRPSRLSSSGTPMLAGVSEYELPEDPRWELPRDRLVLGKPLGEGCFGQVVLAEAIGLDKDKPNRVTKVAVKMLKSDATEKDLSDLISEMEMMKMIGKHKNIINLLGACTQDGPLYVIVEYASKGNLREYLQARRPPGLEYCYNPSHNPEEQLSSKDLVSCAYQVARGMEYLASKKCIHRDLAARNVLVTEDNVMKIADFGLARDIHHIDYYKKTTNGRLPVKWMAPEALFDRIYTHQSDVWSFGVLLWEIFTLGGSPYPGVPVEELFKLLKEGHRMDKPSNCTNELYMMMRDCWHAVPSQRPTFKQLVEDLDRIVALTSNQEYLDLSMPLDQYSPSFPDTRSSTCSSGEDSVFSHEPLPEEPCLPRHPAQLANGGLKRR
The target in data set [3] is T1, Fibroblast growth factor receptor 1. As to the kind of experiment: Inhibition of FGFR1 in FGFR1 translocated human KG1 cells assessed as suppression of phosphorylated ERK after 2 hrs by Western blot analysis. Put shortly:
(§2)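 KG1 cells treated with a range of compound concentrations for 2 h at 37 °C, then lysed in 1× SDS sample buffer. Lysates resolved by SDS–PAGE and blotted. Probes: phospho-FGFR1, FGFR, phospho-PLCγ, PLCγ, phospho-ERK1/2, ERK1/2, with GAPDH as loading control. Detection by HRP secondary and enhanced chemiluminescence.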
Target sequence in this assay (P11362 22-822 limits assumed): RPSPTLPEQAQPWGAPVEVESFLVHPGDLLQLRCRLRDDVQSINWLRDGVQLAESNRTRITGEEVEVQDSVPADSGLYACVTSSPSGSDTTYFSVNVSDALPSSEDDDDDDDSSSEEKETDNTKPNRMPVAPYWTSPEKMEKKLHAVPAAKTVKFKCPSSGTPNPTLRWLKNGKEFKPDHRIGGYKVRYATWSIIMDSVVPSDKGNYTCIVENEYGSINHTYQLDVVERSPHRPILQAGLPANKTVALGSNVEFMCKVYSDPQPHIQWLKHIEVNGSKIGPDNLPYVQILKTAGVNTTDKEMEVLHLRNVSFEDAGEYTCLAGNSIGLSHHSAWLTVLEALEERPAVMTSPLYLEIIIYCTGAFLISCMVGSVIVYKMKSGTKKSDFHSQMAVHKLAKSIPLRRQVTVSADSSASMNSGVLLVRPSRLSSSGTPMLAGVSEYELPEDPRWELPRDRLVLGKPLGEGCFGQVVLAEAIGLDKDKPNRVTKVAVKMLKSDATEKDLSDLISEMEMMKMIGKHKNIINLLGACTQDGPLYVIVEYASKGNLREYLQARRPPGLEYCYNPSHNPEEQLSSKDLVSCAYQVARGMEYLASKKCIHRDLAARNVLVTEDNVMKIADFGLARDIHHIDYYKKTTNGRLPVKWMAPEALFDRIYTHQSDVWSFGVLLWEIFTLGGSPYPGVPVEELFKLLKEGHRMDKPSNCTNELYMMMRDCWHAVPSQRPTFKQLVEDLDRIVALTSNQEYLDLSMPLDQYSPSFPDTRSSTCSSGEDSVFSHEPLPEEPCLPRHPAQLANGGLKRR
In general terms: A western blot detects proteins with antibodies after separation by electrophoresis.

Data set [4] addresses Proto-oncogene tyrosine-protein kinase Src (Homo sapiens, UniProt P12931). Briefly: Inhibition of recombinant c-Src (unknown origin) using poly (Glu,Tyr) 4:1 as substrate after 60 mins by ELISA.
The test system of data set [5] is BaF3. As to the kind of experiment: Antiproliferative activity against mouse BAF3 cells expressing TEL-FGFR4 fusion protein after 72 hrs by CCK8/SRB assay. Format: functional, cell-based. The following applies: BaF3, 72 h. Put shortly: as §1
Data set [6] concerns the target T1, Fibroblast growth factor receptor 1. Briefly: Inhibition of FGFR1 phosphorylation in FGFR1 translocated human KG1 cells after 2 hrs by Western blot method. A digest of the protocol: as §2
Target sequence in this assay (P11362 22-822 limits assumed): as above
The test system of data set [7] is BaF3. Briefly: Antiproliferative activity against mouse BAF3 cells expressing CCDC6-RET fusion protein after 72 hrs by CCK8/SRB assay. As to conditions: BaF3, 72 h. It is filed as functional, cell-based. A digest of the protocol:
as §1
In general terms: The SRB assay estimates cell density from bound dye.

For data set [8], the system named is BaF3. As to the kind of experiment: Antiproliferative activity against mouse BAF3 cells expressing TEL-KDR fusion protein after 72 hrs by CCK8/SRB assay. It is filed as functional, cell-based. As to conditions: BaF3, 72 h. Put shortly:
as §1

Data set [9] has as its system SNU-16. As to the kind of experiment: Antiproliferative activity against FGFR2-amplified human SNU16 cells after 72 hrs by CCK8/SRB assay. The following applies: SNU-16, 72 h. Format: functional, cell-based. Put shortly:
as §1

The test system of a further data set is RT-112. As to the kind of experiment: Antiproliferative activity against FGFR3-amplified human RT112 cells after 72 hrs by CCK8/SRB assay. It is filed as functional, cell-based. As to conditions: RT-112, 72 h. Put shortly:
as §1

Data set [10] addresses Vascular endothelial growth factor receptor 1 (Homo sapiens, UniProt P17948). As to the kind of experiment: Inhibition of recombinant VEGFR1 (unknown origin) using poly (Glu,Tyr) 4:1 as substrate after 60 mins by ELISA.
Data set [11] deals with NCI-H1581. Briefly: Antiproliferative activity against FGFR1-amplified human NCI-H1581 cells after 72 hrs by CCK8/SRB assay. The following applies: NCI-H1581, 72 h.
In data set [12] the test system is NCI-H1581. As to the kind of experiment: Antitumor activity against FGFR1-amplified human NCI-H1581 cells xenografted in nude mouse assessed as tumor growth inhibition at 20 mg/kg, po qd administered for 10 days and measured on day 10 post last dose relative to vehicle-treated control. It is filed as functional. As to conditions: 240 h, read-out: TGI. A digest of the protocol:
(§3)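 Male nude mice, 4-6 weeks old, kept under SPF conditions. Tumours grown s.c. from 5×10^6 cells, then passaged as 1 mm³ fragments by trocar. Randomised at 120–150 mm³ (n=6 treated, 12 vehicle). Compound given orally once daily, 10 days for NCI-H1581 and 18 days for SNU16. Calipers twice weekly; V = L×W²/2. TGI taken on final day from volume change versus vehicle.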

The test system of data set [13] is SNU-16. Briefly: Antitumor activity against FGFR2-amplified human SNU16 cells xenografted in nude mouse assessed as tumor growth inhibition at 20 mg/kg, po qd administered for 18 days and measured on day 18 post last dose relative to vehicle-treated control. It is filed as functional. As to conditions: SNU-16, po, 432 h, read-out: TGI. A digest of the protocol: as §3

Data set [14] deals with Platelet-derived growth factor receptor beta (Homo sapiens, UniProt P09619). As to the kind of experiment: Inhibition of recombinant PDGFRbeta (unknown origin) using poly (Glu,Tyr) 4:1 as substrate after 60 mins by ELISA.
Data set [15] addresses Fibroblast growth factor receptor 2 (Homo sapiens, UniProt P21802). Briefly: Inhibition of recombinant FGFR2 (unknown origin) using poly (Glu,Tyr) 4:1 as substrate after 60 mins by ELISA.
The target of data set [16] is Fibroblast growth factor receptor 4 (Homo sapiens, UniProt P22455). Briefly: Inhibition of recombinant FGFR4 (unknown origin) using poly (Glu,Tyr) 4:1 as substrate after 60 mins by ELISA.
Data set [17] deals with Fibroblast growth factor receptor 3 (Homo sapiens, UniProt P22607). Briefly: Inhibition of recombinant FGFR3 (unknown origin) using poly (Glu,Tyr) 4:1 as substrate after 60 mins by ELISA.
In data set [18] the test system is NCI-H1581. As to the kind of experiment: Antitumor activity against FGFR1-amplified human NCI-H1581 cells xenografted in nude mouse assessed as tumor growth inhibition at 5 mg/kg, po qd administered for 10 days and measured on day 10 post last dose relative to vehicle-treated control. The following applies: 240 h, read-out: TGI. Format: functional. A digest of the protocol: as §3

In data set [19] the target is Tyrosine-protein kinase ABL1 (Homo sapiens, UniProt P00519). Briefly: Inhibition of recombinant ABL (unknown origin) using poly (Glu,Tyr) 4:1 as substrate after 60 mins by ELISA.
The target in data set [20] is Platelet-derived growth factor receptor alpha (Homo sapiens, UniProt P16234). As to the kind of experiment: Inhibition of recombinant PDGFRalpha (unknown origin) using poly (Glu,Tyr) 4:1 as substrate after 60 mins by ELISA.
In data set [21] the target is Epidermal growth factor receptor (Homo sapiens, UniProt P00533). As to the kind of experiment: Inhibition of recombinant EGFR (unknown origin) using poly (Glu,Tyr) 4:1 as substrate after 60 mins by ELISA.
The subject of data set [22] is BaF3. As to the kind of experiment: Antiproliferative activity against mouse BAF3 cells expressing CCDC6-RET […] mutant after 72 hrs by CCK8/SRB assay. Format: functional, cell-based. The following applies: BaF3, 72 h. A digest of the protocol:
as §1

The nature of data set [23]: AUC (0 to 24 hrs) in mouse at 10 mg/kg, po. It is filed as ADME, organism-based. More on the design: time < 24 hr, dose 10 mg/kg, route oral. As to conditions: in vivo.
Data set [24] has as its target T1, Fibroblast growth factor receptor 1. Briefly: Inhibition of FGFR1 in FGFR1 translocated human KG1 cells assessed as suppression of PLCgamma phosphorylation after 2 hrs by Western blot analysis. Put shortly:
as §2
Target sequence in this assay (P11362 22-822 limits assumed): as above

The target in data set [25] is Proto-oncogene tyrosine-protein kinase receptor Ret (Homo sapiens, UniProt P07949). Briefly: Inhibition of recombinant RET (unknown origin) using poly (Glu,Tyr) 4:1 as substrate after 60 mins by ELISA.
A short description of data set [26]: Inhibition of recombinant RET […] mutant (unknown origin) using poly (Glu,Tyr) 4:1 as substrate after 60 mins by ELISA. More on the design: species or system Homo sapiens. A digest of the protocol:
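Poly(Glu,Tyr) 4:1 pre-coated at 20 µg/mL as substrate. Reaction with 10 µmol/L ATP in HEPES pH 7.4 buffer containing MgCl2, MnCl2, Na3VO4 and DTT; compound in 1% DMSO, with 1% DMSO as negative control; started by adding kinase. Run 60 min at 37 °C. Phosphotyrosine detected with PY99 and HRP anti-mouse IgG, o-phenylenediamine colour read at 490 nm. IC50 from inhibition curves, two separate experiments.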

In general, pIC50 refers to the IC50 on a negative log10 scale, so that one unit is a factor of ten. In general, AUC(0-t) refers to the area under the concentration-time curve up to a stated or last time point. Read a high AUC(0-t) as high exposure.

pIC50: −log10 of the molar value.

Sequence of Vascular endothelial growth factor receptor 2 (P35968 whole entry): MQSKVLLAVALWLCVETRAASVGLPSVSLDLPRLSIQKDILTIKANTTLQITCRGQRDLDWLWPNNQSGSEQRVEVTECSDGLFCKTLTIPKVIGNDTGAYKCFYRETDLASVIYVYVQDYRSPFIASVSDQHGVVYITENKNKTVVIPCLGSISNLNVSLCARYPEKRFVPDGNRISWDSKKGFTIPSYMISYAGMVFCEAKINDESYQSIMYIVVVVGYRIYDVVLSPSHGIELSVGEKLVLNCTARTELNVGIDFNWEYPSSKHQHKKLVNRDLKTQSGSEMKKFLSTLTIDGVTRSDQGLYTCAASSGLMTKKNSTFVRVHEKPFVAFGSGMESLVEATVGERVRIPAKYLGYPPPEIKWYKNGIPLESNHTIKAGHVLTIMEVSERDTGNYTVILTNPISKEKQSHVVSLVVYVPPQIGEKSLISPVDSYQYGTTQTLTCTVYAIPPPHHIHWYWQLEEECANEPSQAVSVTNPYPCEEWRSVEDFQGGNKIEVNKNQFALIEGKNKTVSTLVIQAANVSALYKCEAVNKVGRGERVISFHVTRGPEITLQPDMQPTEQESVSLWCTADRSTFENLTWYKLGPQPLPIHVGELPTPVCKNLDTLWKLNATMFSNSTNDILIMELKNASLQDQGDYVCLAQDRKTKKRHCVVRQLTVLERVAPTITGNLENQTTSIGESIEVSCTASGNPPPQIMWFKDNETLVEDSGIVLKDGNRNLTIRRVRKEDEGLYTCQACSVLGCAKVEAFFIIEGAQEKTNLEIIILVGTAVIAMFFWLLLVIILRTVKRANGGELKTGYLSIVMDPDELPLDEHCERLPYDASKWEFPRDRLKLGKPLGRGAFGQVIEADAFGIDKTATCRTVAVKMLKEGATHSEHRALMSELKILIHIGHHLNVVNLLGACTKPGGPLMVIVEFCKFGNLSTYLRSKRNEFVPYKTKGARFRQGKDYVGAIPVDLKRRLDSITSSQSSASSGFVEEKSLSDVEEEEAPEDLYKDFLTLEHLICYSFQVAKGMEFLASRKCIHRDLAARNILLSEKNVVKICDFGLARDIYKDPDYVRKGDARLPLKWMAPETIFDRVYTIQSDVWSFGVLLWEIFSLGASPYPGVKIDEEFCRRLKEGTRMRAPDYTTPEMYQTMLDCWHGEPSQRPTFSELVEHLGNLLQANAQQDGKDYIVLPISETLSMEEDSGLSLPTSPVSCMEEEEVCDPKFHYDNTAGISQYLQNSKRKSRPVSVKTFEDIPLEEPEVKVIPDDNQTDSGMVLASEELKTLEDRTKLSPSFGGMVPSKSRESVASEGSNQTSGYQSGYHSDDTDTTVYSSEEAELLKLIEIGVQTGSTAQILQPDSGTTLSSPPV
Sequence of Platelet-derived growth factor receptor beta (P09619 whole entry): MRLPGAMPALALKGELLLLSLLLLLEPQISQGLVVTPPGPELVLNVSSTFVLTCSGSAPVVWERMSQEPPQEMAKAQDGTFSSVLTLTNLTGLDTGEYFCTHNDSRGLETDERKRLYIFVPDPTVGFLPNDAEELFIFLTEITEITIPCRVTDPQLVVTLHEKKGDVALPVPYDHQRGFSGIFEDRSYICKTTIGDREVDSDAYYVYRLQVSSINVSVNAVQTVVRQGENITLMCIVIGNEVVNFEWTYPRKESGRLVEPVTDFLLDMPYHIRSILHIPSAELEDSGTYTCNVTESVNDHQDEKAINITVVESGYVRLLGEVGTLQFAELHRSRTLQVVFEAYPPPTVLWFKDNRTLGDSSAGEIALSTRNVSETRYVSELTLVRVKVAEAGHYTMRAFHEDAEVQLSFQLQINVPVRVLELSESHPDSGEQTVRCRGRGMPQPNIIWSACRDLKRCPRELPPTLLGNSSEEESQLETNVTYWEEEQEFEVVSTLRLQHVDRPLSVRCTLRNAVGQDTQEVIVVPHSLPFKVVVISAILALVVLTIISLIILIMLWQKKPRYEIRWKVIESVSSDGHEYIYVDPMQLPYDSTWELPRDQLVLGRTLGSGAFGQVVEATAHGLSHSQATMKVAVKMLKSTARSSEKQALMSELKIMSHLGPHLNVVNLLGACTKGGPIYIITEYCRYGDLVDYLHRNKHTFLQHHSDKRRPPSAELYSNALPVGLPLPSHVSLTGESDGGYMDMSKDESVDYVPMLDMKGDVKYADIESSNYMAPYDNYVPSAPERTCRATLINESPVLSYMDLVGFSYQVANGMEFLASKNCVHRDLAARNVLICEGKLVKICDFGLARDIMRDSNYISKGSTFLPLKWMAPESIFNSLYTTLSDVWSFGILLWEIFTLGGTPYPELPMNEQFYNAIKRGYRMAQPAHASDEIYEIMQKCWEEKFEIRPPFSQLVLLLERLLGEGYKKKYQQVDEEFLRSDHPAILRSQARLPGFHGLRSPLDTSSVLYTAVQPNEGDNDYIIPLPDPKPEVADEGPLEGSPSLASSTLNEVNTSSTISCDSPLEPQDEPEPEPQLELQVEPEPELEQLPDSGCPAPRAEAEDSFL
Sequence of Fibroblast growth factor receptor 3 (P22607 whole entry): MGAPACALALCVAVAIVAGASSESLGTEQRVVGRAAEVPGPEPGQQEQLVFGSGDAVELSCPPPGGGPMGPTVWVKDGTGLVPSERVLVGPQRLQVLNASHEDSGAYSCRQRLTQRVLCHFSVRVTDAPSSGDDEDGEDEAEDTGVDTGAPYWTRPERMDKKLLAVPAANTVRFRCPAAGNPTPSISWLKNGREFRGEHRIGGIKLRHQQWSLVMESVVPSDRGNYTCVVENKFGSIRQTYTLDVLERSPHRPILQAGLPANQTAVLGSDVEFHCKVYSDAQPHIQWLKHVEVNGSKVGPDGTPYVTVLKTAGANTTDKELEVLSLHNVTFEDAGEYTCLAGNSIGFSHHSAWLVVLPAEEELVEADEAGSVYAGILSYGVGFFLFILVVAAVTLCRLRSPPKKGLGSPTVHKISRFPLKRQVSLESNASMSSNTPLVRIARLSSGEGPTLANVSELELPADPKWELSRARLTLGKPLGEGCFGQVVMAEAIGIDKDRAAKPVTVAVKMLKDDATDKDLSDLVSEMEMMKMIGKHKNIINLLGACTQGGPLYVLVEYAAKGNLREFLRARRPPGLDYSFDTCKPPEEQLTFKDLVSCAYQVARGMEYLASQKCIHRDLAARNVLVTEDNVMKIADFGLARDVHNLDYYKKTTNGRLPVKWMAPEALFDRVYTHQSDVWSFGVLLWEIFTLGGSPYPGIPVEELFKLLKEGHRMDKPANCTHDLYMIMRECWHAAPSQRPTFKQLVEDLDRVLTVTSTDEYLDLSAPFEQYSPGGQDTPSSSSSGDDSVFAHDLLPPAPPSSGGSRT

For `CN1CCN(Cc2ccc(NC(=O)c3cc(C#Cc4cncc5ccccc45)ccn3)cc2C(F)(F)F)CC1`, the pIC50 in the data set on KG-1 is less than 6.30.
As to `CN1CCN(Cc2ccc(NC(=O)c3ccnc(C#Cc4cncc5ccccc45)c3)cc2C(F)(F)F)CC1`, the figures for the negative logarithm of the IC50 (pIC50) (in [1]; in the data set with KG-1) were 8.19 and 6.37, respectively.
`Cc1ccc(C(=O)Nc2ccc(CN3CCN(C)CC3)c(C(F)(F)F)c2)cc1C#Cc1cncc(N2CCN(C)CC2)c1`: the figures for the pIC50 (in data set [1]; in [2]; in the data set on KG-1) were 7.66, 8.24 and 7.66, respectively.
As for `Cc1ccc(C(=O)Nc2ccc(CN3CCN(C)CC3)c(C(F)(F)F)c2)cc1C#Cc1cncc(NC(C)C)c1`, the pIC50 is 7.22 in data set [1] and 7.07 in the data set with KG-1.
With `CN1CCN(Cc2ccc(NC(=O)c3ccc(Cl)c(C#Cc4cncc(N5CCOCC5)c4)c3)cc2C(F)(F)F)CC1`, the inhibition entry in data set [3], in [6] and in data set [24] was “Dose-dependent effect” each time. Moreover, the pIC50 was 7.97 in data set [4]; 6.88 in the data set with BaF3 [5]; 7.43 in the data set with BaF3 [7]; 6.31 in the data set with BaF3 [8]; 7.58 in the data set with SNU-16 [9]; 6.29 in the data set on RT-112. Also, the pIC50 in data set [10] is 7.20; in the data set with NCI-H1581 [11], 7.24; in data set [1], 7.31; in [14] it was 8.26; in data set [15], 9.52; in [16], 8.26. In addition, the pIC50 in [2] is 9.30; in data set [17], 9.00; in data set [19], 7.63; in data set [20], 8.25; in data set [21], less than 7.00; in the data set on BaF3 [22], 7.48. Moreover, the values for the negative logarithm of the IC50 (pIC50) (in [25]; in data set [26]; in the data set with KG-1) were 8.89, 8.12 and 8.12, respectively. Besides, the inhibition in vivo at 20 mg/kg in the data set with NCI-H1581 [12] stood at 73.4%; with SNU-16 [13], 93.9%. In the data set with NCI-H1581 [18], the inhibition in vivo at 5 mg/kg was determined as 8.3%. Besides, the area under the curve AUC(0-t) at 24 h in data set [23] was found to be 11400 ng·h/mL.
Regarding `CN1CCN(Cc2ccc(NC(=O)c3ccc(F)c(C#Cc4cncc5ccccc45)c3)cc2C(F)(F)F)CC1`, the negative logarithm of the IC50 (pIC50) in [1] was 8.26; in the data set with KG-1, 7.56.
On to `COc1cc(CCc2cc(NC(=O)c3ccc(N4C[C@@H](C)N[C@@H](C)C4)cc3)n[nH]2)cc(OC)c1` [FEXAGRATINIB], for which the inhibition in vivo at 20 mg/kg in the data set on NCI-H1581 [12] came out at 79.5%.
`CN1CCN(Cc2ccc(NC(=O)c3ccnc(C#Cc4cncc5ccccc45)n3)cc2C(F)(F)F)CC1` gave a negative logarithm of the IC50 (pIC50) with KG-1 of less than 6.30.
In the case of `CCN(CC)c1cncc(C#Cc2cc(C(=O)Nc3ccc(CN4CCN(C)CC4)c(C(F)(F)F)c3)ccc2C)c1`, the pIC50 is 6.98 in data set [1] and 7.23 in the data set on KG-1.
Consider `Cc1ccc(C(=O)Nc2ccc(CN3CCN(C)CC3)c(C(F)(F)F)c2)cc1C#Cc1cncc2c1ccn2C`, for which the negative-log IC50 (pIC50) in [1] was 7.20; in the data set with KG-1, 8.00.
With `Cc1ccc(C(=O)Nc2ccc(CN3CCN(C)CC3)c(C(F)(F)F)c2)cc1C#Cc1cncc2[nH]ccc12`, the negative-log IC50 (pIC50) was less than 7.00 in data set [1] and 6.31 with KG-1.
